From ChEMBL document CHEMBL4177605, “3'-Hydroxy-3,4'-dimethoxyflavone blocks tubulin polymerization and is a potent apoptotic inducer in human SK-MEL-1 melanoma cells” (Bioorg Med Chem, 2017)
Each block holds one compound with its values, some of them ahead of it. Active and inactive are the calls of the source. No cut-off for these calls is given here.

What was measured:
SK-MEL-1 [1] = experiment: Cytotoxicity against human SK-MEL-1 cells assessed as reduction in cell viability after 72 hrs by MTT assay; assay type: functional, cell-based; conditions: SK-MEL-1, 72 h
In short: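 1×10^4 exponentially growing cells were seeded with a range of compound concentrations for 72 h. MTT (0.5 mg/mL) was added for 4 h at 37 °C, and formazan was dissolved in 10% SDS/0.05 M HCl overnight at room temperature in the dark. A570 was read. IC50 was found by nonlinear regression for each experiment, with at least three independent experiments in triplicate.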

SK-MEL-1 [2] = experiment: Induction of apoptosis in human SK-MEL-1 cells assessed as chromatin fragmentation at 30 uM after 24 hrs by bisbenzimide trihydrochloride staining-based fluorescent microscopic analysis; assay type: functional, cell-based
In short: (§1)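 Cells were treated with 30 µM for 24 h, then stained with bisbenzimide trihydrochloride. Nuclear chromatin condensation and fragmentation were viewed by fluorescence microscopy.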

SK-MEL-1 [3] = experiment: Cell cycle arrest in human SK-MEL-1 cells assessed as accumulation at S phase at 10 uM after 24 hrs by propidium iodide staining-based flow cytometry (reference value: 17.7+/-0.4%); assay type: functional
SK-MEL-1 [4] = experiment: Cell cycle arrest in human SK-MEL-1 cells assessed as accumulation at G2/M phase at 3 uM after 24 hrs by propidium iodide staining-based flow cytometry (reference value: 16.1+/-0.2%); assay type: functional
SK-MEL-1 [5] = experiment: Cytotoxicity against human SK-MEL-1 cells assessed as formation of unhealthy cells after 24 hrs by inverted phase contrast microscopic analysis; assay type: functional, cell-based
In short: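 Cells were grown in RPMI 1640 with 10% heat-inactivated FBS, 2 mM L-glutamine and penicillin/streptomycin (37 °C, 5% CO2). They were incubated with vehicle or increasing concentrations for 24 h, then imaged under an inverted phase-contrast microscope.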

SK-MEL-1 [6] = experiment: Cell cycle arrest in human SK-MEL-1 cells assessed as accumulation at sub-G1 phase at 3 uM after 24 hrs by propidium iodide staining-based flow cytometry (reference value: 4.5+/-1.6%); assay type: functional
SK-MEL-1 [7] = experiment: Cell cycle arrest in human SK-MEL-1 cells assessed as accumulation at G1 phase at 10 uM after 24 hrs by propidium iodide staining-based flow cytometry (reference value: 61.5+/-1.7%); assay type: functional
SK-MEL-1 [8] = experiment: Induction of apoptosis in human SK-MEL-1 cells assessed as increase in […] cytochrome c level by Western blot analysis; assay type: functional, cell-based
In short: (§2)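 Cells were treated with increasing concentrations for 24 h and washed in PBS. Whole-cell lysates were used for pro-caspase-3. For cytochrome c, a cytosolic fraction was prepared: cells swelled in hypotonic HEPES buffer with 250 mM sucrose, were lysed through a 22-gauge needle, and spun at 1000×g then 105000×g (45 min, 4 °C). Both were probed by immunoblotting.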

SK-MEL-1 [9] = experiment: Cell cycle arrest in human SK-MEL-1 cells assessed as accumulation at S phase at 30 uM after 24 hrs by propidium iodide staining-based flow cytometry (reference value: 17.7+/-0.4%); assay type: functional
SK-MEL-1 [10] = experiment: Induction of apoptosis in human SK-MEL-1 cells assessed as cleavage of main executioner caspase up to 30 uM after 24 hrs by Western blot method; assay type: functional, cell-based; in short: as §2
SK-MEL-1 [11] = experiment: Cell cycle arrest in human SK-MEL-1 cells assessed as accumulation at G1 phase at 3 uM after 24 hrs by propidium iodide staining-based flow cytometry (reference value: 61.5+/-1.7%); assay type: functional
SK-MEL-1 [12] = experiment: Cell cycle arrest in human SK-MEL-1 cells assessed as accumulation at sub-G1 phase at 30 uM after 24 hrs by propidium iodide staining-based flow cytometry (reference value: 4.5+/-1.6%); assay type: functional
SK-MEL-1 [13] = experiment: Cell cycle arrest in human SK-MEL-1 cells assessed as accumulation at G2/M phase at 10 uM after 24 hrs by propidium iodide staining-based flow cytometry (reference value: 16.1+/-0.2%); assay type: functional
SK-MEL-1 [14] = experiment: Induction of apoptosis in human SK-MEL-1 cells assessed as increase in caspase-8 activity by measuring IETD-pNA substrate cleavage at 3 uM after 24 hrs by Bradford dye binding assay; assay type: functional, cell-based
In short: (§3)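 After treatment, cells were lysed in 50 mM HEPES pH 7.4, 1 mM DTT, 0.1 mM EDTA, 0.1% CHAPS. Protein was quantified by Bradford and equal amounts were used. DEVD-pNA (caspase-3/7), IETD-pNA (caspase-8) or LEHD-pNA (caspase-9) cleavage was read as net A405 increase at 37 °C. Results are fold increase over control, means ± SE of three experiments in triplicate.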

SK-MEL-1 [15] = experiment: Induction of apoptosis in human SK-MEL-1 cells assessed as condensation of cell nuclei and chromatins at 30 uM after 24 hrs by bisbenzimide trihydrochloride staining-based fluorescent microscopic analysis; assay type: functional; in short: as §1
SK-MEL-1 [16] = experiment: Induction of apoptosis in human SK-MEL-1 cells assessed as increase in caspase-3/7 activity by measuring DEVD-pNA substrate cleavage up to 30 uM after 24 hrs by Bradford dye binding assay; assay type: functional, cell-based; in short: as §3
SK-MEL-1 [17] = experiment: Cell cycle arrest in human SK-MEL-1 cells assessed as accumulation at G2/M phase at 30 uM after 24 hrs by propidium iodide staining-based flow cytometry (reference value: 16.1+/-0.2%); assay type: functional
SK-MEL-1 [18] = experiment: Induction of apoptosis in human SK-MEL-1 cells assessed as increase in caspase-8 activity by measuring IETD-pNA substrate cleavage up to 30 uM after 24 hrs by Bradford dye binding assay; assay type: functional, cell-based; in short: as §3
SK-MEL-1 [19] = experiment: Induction of apoptosis in human SK-MEL-1 cells assessed as increase in caspase-9 activity by measuring LEHD-pNA substrate cleavage up to 30 uM after 24 hrs by Bradford dye binding assay; assay type: functional, cell-based; in short: as §3
SK-MEL-1 [20] = experiment: Cell cycle arrest in human SK-MEL-1 cells assessed as accumulation at G1 phase at 30 uM after 24 hrs by propidium iodide staining-based flow cytometry (reference value: 61.5+/-1.7%); assay type: functional
SK-MEL-1 [21] = experiment: Induction of apoptosis in human SK-MEL-1 cells assessed as increase in caspase-9 activity by measuring LEHD-pNA substrate cleavage at 3 uM after 24 hrs by Bradford dye binding assay; assay type: functional, cell-based; in short: as §3
SK-MEL-1 [22] = experiment: Cell cycle arrest in human SK-MEL-1 cells assessed as accumulation at sub-G1 phase at 10 uM after 24 hrs by propidium iodide staining-based flow cytometry (reference value: 4.5+/-1.6%); assay type: functional
SK-MEL-1 [23] = experiment: Induction of apoptosis in human SK-MEL-1 cells assessed as increase in caspase-3/7 activity by measuring DEVD-pNA substrate cleavage at 3 uM after 24 hrs by Bradford dye binding assay; assay type: functional, cell-based; in short: as §3
Bos taurus = species: Bos taurus; experiment: Inhibition of bovine tubulin polymerization measured at every 30 secs intervals for 50 mins in presence of GTP
In short: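 Purified bovine tubulin without MAPs was incubated in 80 mM PIPES pH 7.0 with 1 mM GTP, 1 mM EGTA, 1 mM MgCl2 and 10% glycerol at 37 °C, across several compound concentrations. A340 was recorded every 30 s for 50 min. Taxol (10 µM) and colchicine (5 µM) served as promotion and inhibition controls.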

SK-MEL-1 [24] = experiment: Cell cycle arrest in human SK-MEL-1 cells assessed as accumulation at S phase at 3 uM after 24 hrs by propidium iodide staining-based flow cytometry (reference value: 17.7+/-0.4%); assay type: functional

SMILES: COc1ccc2c(=O)c(OC)c(-c3ccc(O)cc3)oc2c1
IC50 (SK-MEL-1 [1]): > 100 µM

SMILES: COc1cc([C@@H]2c3cc4c(cc3[C@@H](O[C@@H]3O[C@@H]5CO[C@@H](C)O[C@H]5[C@H](O)[C@H]3O)[C@H]3COC(=O)[C@H]23)OCO4)cc(OC)c1O [ETOPOSIDE]
IC50 (SK-MEL-1 [1]): 8 µM

inhibition (Bos taurus): Dose-dependent effect
SMILES: COc1ccc(-c2oc3ccccc3c(=O)c2OC)cc1O
Activity (SK-MEL-1 [2]): Active
Activity (SK-MEL-1 [3]): 23.7%
Activity (SK-MEL-1 [4]): 37.9%
Activity (SK-MEL-1 [5]): Active
Activity (SK-MEL-1 [6]): 15.9%
Activity (SK-MEL-1 [7]): 14.4%
Activity (SK-MEL-1 [8]): Dose-dependent effect
Activity (SK-MEL-1 [9]): 26.8%
Activity (SK-MEL-1 [10]): Active
Activity (SK-MEL-1 [11]): 24.4%
Activity (SK-MEL-1 [12]): 21.9%
Activity (SK-MEL-1 [13]): 52.2%
Activity (SK-MEL-1 [14]): Active
IC50 (SK-MEL-1 [1]): 6.9 µM
Activity (SK-MEL-1 [15]): Active
Activity (SK-MEL-1 [16]): Active
Activity (SK-MEL-1 [17]): 20.2%
Activity (SK-MEL-1 [18]): Active
Activity (SK-MEL-1 [19]): Active
Activity (SK-MEL-1 [20]): 30.7%
Activity (SK-MEL-1 [21]): Active
Activity (SK-MEL-1 [22]): 9.2%
Activity (SK-MEL-1 [23]): Active
Activity (SK-MEL-1 [24]): 21.4%

SMILES: COc1ccc(-c2oc3ccccc3c(=O)c2O)cc1O
IC50 (SK-MEL-1 [1]): 32.6 µM

SMILES: O=c1c(O)c(-c2ccc(O)cc2)oc2ccccc12
IC50 (SK-MEL-1 [1]): > 100 µM

SMILES: COc1ccc2c(=O)c(OC)c(-c3ccc(OC)c(O)c3)oc2c1
IC50 (SK-MEL-1 [1]): 26.2 µM

SMILES: COc1c(-c2ccccc2O)oc2ccccc2c1=O
IC50 (SK-MEL-1 [1]): > 100 µM

SMILES: COc1ccc2c(=O)c(OC)c(-c3ccc(O)c(OC)c3)oc2c1
IC50 (SK-MEL-1 [1]): 52 µM

SMILES: COc1c(-c2ccc(O)cc2)oc2ccccc2c1=O
IC50 (SK-MEL-1 [1]): 91 µM

SMILES: O=c1c(O)c(-c2ccccc2O)oc2ccccc12
IC50 (SK-MEL-1 [1]): > 100 µM

SMILES: COc1cc(-c2oc3ccccc3c(=O)c2O)ccc1O
IC50 (SK-MEL-1 [1]): 22 µM

SMILES: COc1cc(-c2oc3ccccc3c(=O)c2OC)ccc1O
IC50 (SK-MEL-1 [1]): 79 µM

SMILES: COc1ccc2c(=O)c(O)c(-c3ccc(OC)c(O)c3)oc2c1
IC50 (SK-MEL-1 [1]): 15.5 µM

SMILES: COc1ccc2c(=O)c(O)c(-c3ccc(O)c(OC)c3)oc2c1
IC50 (SK-MEL-1 [1]): 37 µM

SMILES: COc1ccc2c(=O)c(O)c(-c3ccc(O)cc3)oc2c1
IC50 (SK-MEL-1 [1]): > 100 µM

SMILES: COc1ccc2c(=O)c(O)c(-c3ccccc3O)oc2c1
IC50 (SK-MEL-1 [1]): > 100 µM
